≈ marks a conversion by molar mass, not a printed value.
Tests used:
Assay type in all cases: functional
Lacrimispora sphenoides [1] = test: Antibacterial activity against Clostridium sphenoides isolated from patient with diabetic foot infection assessed as percent resistant isolates after 44 to 48 hrs by agar dilution method
Summary of the method: (§1)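 Agar dilution per CLSI M11-A7. Twofold drug dilutions made on the test day and added to molten agar. Replicator-applied inoculum of 10^5 CFU/spot. Drug-free control plates inoculated before and after each drug set. Incubation at 37°C for 44 to 48 h, anaerobic chamber. MIC taken as the lowest concentration giving no growth or a marked change in growth versus controls.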

[2] = test system: Bacteroides thetaiotaomicron; test: Antibacterial activity against Bacteroides thetaiotaomicron isolated from patient with diabetic foot infection after 44 to 48 hrs by agar dilution method
Summary of the method: (§2)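 CLSI M11-A7 agar dilution: serial twofold drug dilutions made on the test day and added to molten agar. Spots of 10^5 CFU were applied by replicator, with drug-free control plates inoculated before and after each set. Incubation was 44 to 48 h at 37°C in an anaerobic chamber. MIC was the lowest concentration giving no growth or a marked change in growth versus controls.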

Parvimonas micra = test: Antibacterial activity against Peptostreptococcus micros isolated from patient with diabetic foot infection after 44 to 48 hrs by agar dilution method; summary of the method: as §2
Anaerococcus vaginalis [3] = test: Antibacterial activity against Anaerococcus vaginalis isolated from patient with diabetic foot infection assessed as percent resistant isolates after 44 to 48 hrs by agar dilution method; summary of the method: as §1
Cutibacterium acnes = test: Antibacterial activity against Propionibacterium acnes isolated from patient with diabetic foot infection after 44 to 48 hrs by agar dilution method; summary of the method: as §2
Bacteroides fragilis [4] = test: Antibacterial activity against Bacteroides fragilis isolated from patient with diabetic foot infection assessed as percent resistant isolates after 44 to 48 hrs by agar dilution method; summary of the method: as §1
Bacteroides ovatus [5] = test: Antibacterial activity against Bacteroides ovatus isolated from patient with diabetic foot infection assessed as percent resistant isolates after 44 to 48 hrs by agar dilution method; summary of the method: as §1
Prevotella bivia [6] = test: Antibacterial activity against Prevotella bivia isolated from patient with diabetic foot infection assessed as percent resistant isolates after 44 to 48 hrs by agar dilution method; summary of the method: as §1
Finegoldia magna [7] = test: Antibacterial activity against Finegoldia magna isolated from patient with diabetic foot infection assessed as percent resistant isolates after 44 to 48 hrs by agar dilution method; summary of the method: as §1
[8] = test system: Enterocloster clostridioformis; test: Antibacterial activity against Clostridium clostridioforme isolated from patient with diabetic foot infection assessed as percent resistant isolates after 44 to 48 hrs by agar dilution method; summary of the method: as §1
Porphyromonas somerae = test: Antibacterial activity against Porphyromonas somerae isolated from patient with diabetic foot infection assessed as percent resistant isolates after 44 to 48 hrs by agar dilution method; summary of the method: as §1
Bacteroides fragilis [9] = test: Antibacterial activity against Bacteroides fragilis isolated from patient with diabetic foot infection after 44 to 48 hrs by agar dilution method; summary of the method: as §2
[10] = test system: Enterocloster clostridioformis; test: Antibacterial activity against Clostridium clostridioforme isolated from patient with diabetic foot infection after 44 to 48 hrs by agar dilution method; summary of the method: as §2
[11] = test system: Clostridium malenominatum; test: Antibacterial activity against Clostridium malenominatum isolated from patient with diabetic foot infection assessed as percent resistant isolates after 44 to 48 hrs by agar dilution method; summary of the method: as §1
Prevotella bivia [12] = test: Antibacterial activity against Prevotella bivia isolated from patient with diabetic foot infection after 44 to 48 hrs by agar dilution method; summary of the method: as §2
Bacteroides ovatus [13] = test: Antibacterial activity against Bacteroides ovatus isolated from patient with diabetic foot infection after 44 to 48 hrs by agar dilution method; summary of the method: as §2
Parabacteroides merdae = test: Antibacterial activity against Parabacteroides merdae isolated from patient with diabetic foot infection assessed as percent resistant isolates after 44 to 48 hrs by agar dilution method; summary of the method: as §1
[Clostridium] innocuum [14] = Antibacterial activity against Clostridium innocuum isolated from patient with diabetic foot infection assessed as percent resistant isolates after 44 to 48 hrs by agar dilution method; summary of the method: as §1
Phocaeicola vulgatus [15] = test: Antibacterial activity against Bacteroides vulgatus isolated from patient with diabetic foot infection assessed as percent resistant isolates after 44 to 48 hrs by agar dilution method; summary of the method: as §1
Clostridium cadaveris = test: Antibacterial activity against Clostridium cadaveris isolated from patient with diabetic foot infection after 44 to 48 hrs by agar dilution method; summary of the method: as §2
[Clostridium] innocuum [16] = Antibacterial activity against Clostridium innocuum isolated from patient with diabetic foot infection after 44 to 48 hrs by agar dilution method; summary of the method: as §2
Anaerococcus prevotii = test: Antibacterial activity against Anaerococcus prevotii isolated from patient with diabetic foot infection after 44 to 48 hrs by agar dilution method; summary of the method: as §2
Phocaeicola vulgatus [17] = test: Antibacterial activity against Bacteroides vulgatus isolated from patient with diabetic foot infection after 44 to 48 hrs by agar dilution method; summary of the method: as §2
Finegoldia magna [18] = test: Antibacterial activity against Finegoldia magna isolated from patient with diabetic foot infection after 44 to 48 hrs by agar dilution method; summary of the method: as §2
[19] = test system: Peptoniphilus asaccharolyticus; test: Antibacterial activity against Peptoniphilus asaccharolyticus isolated from patient with diabetic foot infection assessed as percent resistant isolates after 44 to 48 hrs by agar dilution method; summary of the method: as §1
Bacteroides caccae [20] = test: Antibacterial activity against Bacteroides caccae isolated from patient with diabetic foot infection after 44 to 48 hrs by agar dilution method; summary of the method: as §2
Bacteroides caccae [21] = test: Antibacterial activity against Bacteroides caccae isolated from patient with diabetic foot infection assessed as percent resistant isolates after 44 to 48 hrs by agar dilution method; summary of the method: as §1
[22] = test system: Porphyromonas asaccharolytica; test: Antibacterial activity against Porphyromonas asaccharolyticus isolated from patient with diabetic foot infection assessed as percent resistant isolates after 44 to 48 hrs by agar dilution method; summary of the method: as §1
[23] = test system: Parabacteroides distasonis; test: Antibacterial activity against Parabacteroides distasonis isolated from patient with diabetic foot infection after 44 to 48 hrs by agar dilution method; summary of the method: as §2
[24] = test system: Porphyromonas asaccharolytica; test: Antibacterial activity against Porphyromonas asaccharolyticus isolated from patient with diabetic foot infection after 44 to 48 hrs by agar dilution method; summary of the method: as §2
[25] = test system: Bacteroides thetaiotaomicron; test: Antibacterial activity against Bacteroides thetaiotaomicron isolated from patient with diabetic foot infection assessed as percent resistant isolates after 44 to 48 hrs by agar dilution method; summary of the method: as §1
Lacrimispora sphenoides [26] = test: Antibacterial activity against Clostridium sphenoides isolated from patient with diabetic foot infection after 44 to 48 hrs by agar dilution method; summary of the method: as §2
[27] = test system: Clostridium malenominatum; test: Antibacterial activity against Clostridium malenominatum isolated from patient with diabetic foot infection after 44 to 48 hrs by agar dilution method; summary of the method: as §2
[28] = test system: Peptostreptococcus anaerobius; test: Antibacterial activity against Peptostreptococcus anaerobius isolated from patient with diabetic foot infection after 44 to 48 hrs by agar dilution method; summary of the method: as §2
[29] = test system: Peptoniphilus asaccharolyticus; test: Antibacterial activity against Peptoniphilus asaccharolyticus isolated from patient with diabetic foot infection after 44 to 48 hrs by agar dilution method; summary of the method: as §2
Bacteroides stercoris = test: Antibacterial activity against Bacteroides stercoris isolated from patient with diabetic foot infection assessed as percent resistant isolates after 44 to 48 hrs by agar dilution method; summary of the method: as §1
Anaerococcus vaginalis [30] = test: Antibacterial activity against Anaerococcus vaginalis isolated from patient with diabetic foot infection after 44 to 48 hrs by agar dilution method; summary of the method: as §2

## C[C@@H](O)[C@H]1C(=O)N2C(C(=O)O)=C(S[C@@H]3CN[C@H](C(=O)N(C)C)C3)[C@H](C)[C@H]12 [MEROPENEM]
Lacrimispora sphenoides [1]
  Activity: 0%
[2]
  MIC50: 0.25 µg/mL (≈ 0.652 µM)
  MIC90: 1 µg/mL (≈ 2.61 µM)
Parvimonas micra
  MIC50: 0.125 µg/mL (≈ 0.326 µM)
  MIC90: 0.25 µg/mL (≈ 0.652 µM)
Anaerococcus vaginalis [3]
  Activity: 0%
Cutibacterium acnes
  MIC50: 0.125 µg/mL (≈ 0.326 µM)
  MIC90: 0.25 µg/mL (≈ 0.652 µM)
Bacteroides fragilis [4]
  Activity: 0%
Bacteroides ovatus [5]
  Activity: 0%
Prevotella bivia [6]
  Activity: 0%
Finegoldia magna [7]
  Activity: 0%
[8]
  Activity: 0%
Porphyromonas somerae
  Activity: 0%
Bacteroides fragilis [9]
  MIC50: 0.125 µg/mL (≈ 0.326 µM)
  MIC90: 0.25 µg/mL (≈ 0.652 µM)
[10]
  MIC50: 0.06 µg/mL (≈ 0.156 µM)
  MIC90: 1 µg/mL (≈ 2.61 µM)
[11]
  Activity: 0%
Prevotella bivia [12]
  MIC50: 0.06 µg/mL (≈ 0.156 µM)
  MIC90: 0.125 µg/mL (≈ 0.326 µM)
Bacteroides ovatus [13]
  MIC50: 0.25 µg/mL (≈ 0.652 µM)
  MIC90: 1 µg/mL (≈ 2.61 µM)
Parabacteroides merdae
  Activity: 0%
[Clostridium] innocuum [14]
  Activity: 0%
Phocaeicola vulgatus [15]
  Activity: 0%
Clostridium cadaveris
  MIC50: 0.06 µg/mL (≈ 0.156 µM)
  MIC90: 1 µg/mL (≈ 2.61 µM)
[Clostridium] innocuum [16]
  MIC50: 0.06 µg/mL (≈ 0.156 µM)
  MIC90: 1 µg/mL (≈ 2.61 µM)
Anaerococcus prevotii
  MIC50: 0.03 µg/mL (≈ 0.0782 µM)
  MIC90: 0.125 µg/mL (≈ 0.326 µM)
Phocaeicola vulgatus [17]
  MIC50: 0.25 µg/mL (≈ 0.652 µM)
  MIC90: 1 µg/mL (≈ 2.61 µM)
Finegoldia magna [18]
  MIC50: 0.06 µg/mL (≈ 0.156 µM)
  MIC90: 0.125 µg/mL (≈ 0.326 µM)
[19]
  Activity: 0%
Bacteroides caccae [20]
  MIC50: 0.25 µg/mL (≈ 0.652 µM)
  MIC90: 1 µg/mL (≈ 2.61 µM)
Bacteroides caccae [21]
  Activity: 0%
[22]
  Activity: 0%
[23]
  MIC50: 0.25 µg/mL (≈ 0.652 µM)
  MIC90: 1 µg/mL (≈ 2.61 µM)
[24]
  MIC50: ≤ 0.015 µg/mL
  MIC90: ≤ 0.015 µg/mL
[25]
  Activity: 0%
Lacrimispora sphenoides [26]
  MIC50: 0.06 µg/mL (≈ 0.156 µM)
  MIC90: 1 µg/mL (≈ 2.61 µM)
[27]
  MIC50: 0.06 µg/mL (≈ 0.156 µM)
  MIC90: 1 µg/mL (≈ 2.61 µM)
[28]
  MIC50: 0.125 µg/mL (≈ 0.326 µM)
  MIC90: 0.25 µg/mL (≈ 0.652 µM)
[29]
  MIC50: ≤ 0.015 µg/mL
  MIC90: 0.125 µg/mL (≈ 0.326 µM)
Bacteroides stercoris
  Activity: 0%
Anaerococcus vaginalis [30]
  MIC50: 0.03 µg/mL (≈ 0.0782 µM)
  MIC90: 0.125 µg/mL (≈ 0.326 µM)

— ChEMBL document CHEMBL1153560, “In vitro activities of doripenem and six comparator drugs against 423 aerobic and anaerobic bacterial isolates from infected diabetic foot wounds” (2008)
